In the EternaBench riboswitch data:

System: MS2 coat protein
Test: apparent Kd, MS2 coat protein; higher = weaker binding; RNA-MaP array; FMN 200 µM where present
In short: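 SNAP-549-labelled MS2 coat protein, doubled from 0.7 or 1.5 nM to 3 µM, was titrated over designs transcribed by stalled E. coli RNA polymerase on Illumina sequencing-chip clusters. Titrations were run without and then with constant ligand in 100 mM Tris-HCl pH 7.5, 80 mM KCl, 4 mM MgCl2, BSA, DTT, yeast tRNA and Tween-20. The apparent Kd is the median of filtered per-cluster fits to green signal normalised to red-channel RNA signal and control-cluster median Fmax.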

[1] = designed as: OFF switch for flavin mononucleotide, no ligand
[2] = ligand present: flavin mononucleotide, designed as: OFF switch for flavin mononucleotide
[3] = designed as: ON switch for flavin mononucleotide, no ligand
[4] = ligand present: flavin mononucleotide, designed as: ON switch for flavin mononucleotide

| Sequence | apparent Kd [1] [nM] | apparent Kd [2] [nM] | apparent Kd [3] [nM] | apparent Kd [4] [nM] |
| --- | --- | --- | --- | --- |
| AGGAGGUCAGGAUAUGCAUGGCGGGACUUGCGUCGUGGCGUGCAGAAGGGACAUGAGGAUCACCCAUGUGGAGC | 66.4 | 106 |  |  |
| GUGGCUAGUGCAGGAUAUCGGCGCGUGUAGUGCCGAGAAGGGCACAUGAGGAUCACCCAUGUGAUCAAUCACUGCUAAGGCCGC | 5.19 | 5.37 |  |  |
| AAUAAGCUAGGAUAUACAUGAGGAUCACCCAUGUGAGGGCACCGCCGGCGCGGGCCCGGUAGAAGGAGCAAUAA | 14.2 | 13.2 |  |  |
| AGUGUAGAGGUGAAGCGAAUUACUGAGGAUAUGACAUGAGGAUCACCCAUGUACACAUCCUCAGGUCAGAAGGCAGUGGUUCUU | 5.62 | 4.8 |  |  |
| AUGUUACAUGAGGAUCACCCAUGUGAGGAUAUGUGUAUCCCUAAAAAAGUGUGGGACCAUAGAAGGCAUUUGGA | 59.1 | 64.1 |  |  |
| CACGGCUUAGGAUAUACAUGAGGAUCACCCAUGUGGGAAAGCCAAGGCGUGGUAAAGUGUAGAAGGAAGAAGGA | 13.4 | 14.9 |  |  |
| GGAGUGUGAGGAUAUAUGGUGAAGGUGAAGAGAGAGGAGGAGUAGAAGGUACAUGAGGAUCACCCAUGUUUAGG | 47 | 41.3 |  |  |
| AUGGUUCGGUCAGGAUAUCGUAGAUUGAAUAGUAUGAUUUACAUGAGGAUCACCCAUGUUACAUACGAGAAGGGACCGAAUCAU | 15.5 | 10.4 |  |  |
| AAAGUGUUAGGAUAUGUGAAGGCGUCUGAUAGACGAGGCCUGCAGAAGGGACAUGAGGAUCACCCAUGUAAAAA | 56.8 | 26 |  |  |
| CCACAUGAGGAUCACCCAUGUAGGAUAAAUCACGGCUUGGCACAGGAUAUACGGAGCGACGGAUCGUAGAAGGGUGCACUCGGC |  |  | 8.37 | 6.07 |
| AUAUAACAUGAGGAUCACCCAUGUCACUAAAGUCGAGGAUAUGGGCAGGUUAUAUCCGAACCAGAAGGCGAAUUAU |  |  | 220 | 29.2 |
| AAGGGUACUUUCGGAACGACAUGAGGAUCACCCAUGUAUACUGAGGAUAUCUACUACUAAGGACGGGAGAAGGCAGUGUAAUGU | 18 | 20.3 |  |  |
| AGGAGAAAUGUAGGAUAUGGGCGGAUAUAUGGGCAAAGCGCAUAUAUCCGCCCAGAAGGACAUGAGGAUCACCCAUGUUUCCCU | 11.1 | 13.3 |  |  |
| UGUUGUUCAGGAUAUGAUGUCUUAUACAUGAGGAUCACCCAUGUGGGUCCUGAUUUGGCGUCAGAAGGGAAUGUUG | 551 | 569 |  |  |
| UCACGGGAUUGAGGAUAUAUAUUAAUUUUUUUUAUAGAAGGCAAAAUGUUAGAUUAUUCACUAUACAUGAGGAUCACCCAUGUU |  | 22.7 |  |  |
| AGAAACUACGAGAAGGACAUAUGGUACUUCAGAUACAUGAGGAUCACCCAUGUAGGAUAUCGUAGUUUCAGGAUCGUGAGAUCA | 9.58 | 42.6 |  |  |
| CGCACUAUACAUGAGGAUCACCCAUGUUAUUAUGAGAUAGUCAGAAGGCAUUGUUAGUGAUAUUAUGAGGAUAUGAAUAGUGCG |  |  | 156 | 89.8 |
| ACAUGUACAGAGGAUAUGCGCCUUGGCAACGGUGUAGAAGGCUGAACAUGAGGAUCACCCAUGUGCAAUCCAGC | 28.4 | 146 |  |  |
| GACCGAUAGUCAGGAUAUGCAUGGUUAGUUGAUUACAUGAGGAUCACCCAUGUAGAAGGGACUUUGGCUAAAUCCGUGAUGCGU | 22.3 | 51.7 |  |  |

| Sequence | apparent Kd [1] [nM] | apparent Kd [2] [nM] | apparent Kd [3] [nM] | apparent Kd [4] [nM] |
| --- | --- | --- | --- | --- |
| GACAUCGCAGGAUAUUAGGGUUUGUACAUGAGGAUCACCCAUGUUAAUUGGGUUAAUGUCUAAGAAGGGCGGUGUC | 147 | 240 |  |  |
| CGCUGUCUCGCAGGAUAUGCAUUGGAUUACAAUGCAGAAGGGCGAUUACAUGAGGAUCACCCAUGUGUUGACAGUGAAGAAGAU |  |  | 113 | 25.5 |
| GUGCACAUUCGAGGAUAUCGGAGAGAGAUCCUUCGAGAAGGCGAUUCAUGCUGUAUUAUCCUGGACAUGAGGAUCACCCAUGUG |  |  | 199 | 127 |
| UCGGGUUAUACAGGAUAUGUUUAGGAUAAUACAUGCAGUUAUUAAUUAAUGACAGAAGGGUAUACAUGAGGAUCACCCAUGUCA | 707 | 374 |  |  |
| GGUACUCAAAGAGUACCAAUACGAACAUGAGGAUCACCCAUGUAGGAUAUGCUACUCAAAGAGUAGCAGAAGGACAUGUACCUA | 17.5 | 99.2 |  |  |
| AGGAAACAUGAGGAUCACCCAUGUAAGAUAUACACAGGAUAUGCGAAAAGAAACAAAGAAGCAGAAGGGUGGAAAA |  |  | 35.1 | 21.2 |
| GUUAGUUAAGGAUAUACAGGGAGCCGCGGCGUCUCGCCGCAACAUGAGGAUCACCCAUGUAGAAGGUGGCCAUU | 150 | 119 |  |  |
| AACAGUACAGGAUAUACAUGAGGAUCACCCAUGUGAGAAUUAAGUGGCGUACCACAUAGUAGAAGGGUACUGGA | 71 | 156 |  |  |
| AAUAAACACACAGGAUAUAGCAUCGACGUUGCGAACUUAGCGACGUCGAUGCUAGAAGGGUGAAAACAUGAGGAUCACCCAUGU |  |  | 73.3 | 19.2 |
| CUGGUUGUCGAGGAUAUGCACCGGCUCGCUGACGCAGAAGGCGACACAUGAGGAUCACCCAUGUCGGUUCGCGA | 15.6 | 31.3 |  |  |
| UUGGACGUCGUAGGAUAUGUAGGAUAUUCCUACAUGAGGAUCACCCAUGUUGACAUGGAAGAAGGACAGAAGGCCGAUGUCCAU |  |  | 409 | 4.87 |
| CCGUCCUGAGGAUAUCCACCCUCAUACAUGAGGAUCACCCAUGUUCACCCUUGGGUUCCCGGAGAAGGCAGUUUUC | 243 | 374 |  |  |
| CCAUGUUAGCAGGAUAUGCAAUUAUUCUUUUAAGCAGAAGGGCUUACAUGAGGAUCACCCAUGUAACAUUUCAU | 17.3 | 85.4 |  |  |
| CAAAGGACAGGAUAUGCGAGGGAGCCCGUGCAGGUCGCCCAACAUGAGGAUCACCCAUGUAGAAGGGUCAAAAC | 32.8 | 25.8 |  |  |
| UCGGCGCGAGGAUAUACGUUUGCUUUUUGGGAUCGUUGCGUACAUGAGGAUCACCCAUGUAGAAGGCGCGCCGC | 17.6 | 73.8 |  |  |
| AGAUCACAUGAGGAUCACCCAUGUGAGGAUAUAGAUUCAAGAGCUUCGGCUCUAAAGUCUAGAAGGCGCUAUGA | 25.1 | 25.6 |  |  |
| AAAAAACAUGAGGAUCACCCAUGUAAAAAAAUCACAGGAUAUAAGGUCGCGAAAGCGACCUUAGAAGGGUGAUCAA |  |  | 443 | 105 |
| UUAAAUCAUGUAGGAUAUGCAUGGCGAAGCUACGCAGAAGGACAUGAGGAUCACCCAUGUUAAAGCUACCGAGUUCGGUGGCAA | 116 | 156 |  |  |
| GUCGUGUAAGGAUAUGCAUCGAGGUAGCGAAUGUUGCAGGUGUAGAAGGUACAUGAGGAUCACCCAUGUAAUGU | 22.2 | 30.1 |  |  |

| Sequence | apparent Kd [1] [nM] | apparent Kd [2] [nM] | apparent Kd [3] [nM] | apparent Kd [4] [nM] |
| --- | --- | --- | --- | --- |
| CCAAGCUGUGUGAGGAUAUGCUGGUCGAAAGAUCAGCAGAAGGCACAUGAGGAUCACCCAUGUGAAAAGCUUGG | 18.3 | 50.9 |  |  |
| UGUUUUCAUGUAGGAUAUGCUUGUCGUAGAUACGCAGAAGGACAUGAGGAUCACCCAUGUUAAUGCGACAGAGUAUAGAUUCUU | 15.3 | 20.6 |  |  |
| ACAUGAGGAUCACCCAUGUUAUAUGGGAAUUAAUUUAUUUGUAGAAGGAUGUUUUCUUGUUAGUCAUAGGAUAUACUAUUAAAU | 255 | 158 |  |  |
| AAUUUCAGAUGAGGAUAUUGACAUGAGGAUCACCCAUGUAUUUGGGAAUGUUUACUGAAUUCUUACGAGAAGGUAUACGAACUU | 296 | 200 |  |  |
| AAUAACAGAGGAUAUACUAUUUUAUGUGUUUGUUGUUUUAAACAUGAGGAUCACCCAUGUAGAAGGCUGAAUGA | 22.8 | 27.6 |  |  |
| CCCUCGGGAGGAUAUGGGUGUUUUUACAUGAGGAUCACCCAUGUGGAGUAACAUGUGGGUCCAGAAGGCCCAAGGG | 1400 | 663 |  |  |
| ACAUGAUAUGUAGGAUAUCACAUUAAUUGUUUUAUAAUUGUAUUUUGGAUUUGAGAAGGACAUUUACAUGAGGAUCACCCAUGU | 15.6 | 12.3 |  |  |
| UAGUUAUUCACAGGAUAUCGCCUCUUAUUACAUGAGGAUCACCCAUGUUUACUUAGUUACAUGUUCGAGAAGGGUGUAGCCGUU | 491 | 554 |  |  |
| UGCUGGUGACAGCAUCCAUCAAAACAUGAGGAUCACCCAUGUAGAAGGCUGUACGGUUACCGUACAGAGGAUAUACAAUGAUGC | 15.4 | 29.4 |  |  |
| CUGCUUCCCAGUAUGGGUAUUUUUACAGAAGGCCAGGCACAUGAGGAUCACCCAUGUCAAGUUUUGGAGGAUAUGUUAUUGUCG |  |  | 8.53 | 4.72 |
| CUGAGCAAUCAAGGAUAUCACGUCGAUUAGACGUGAGAAGGUGAUCAUUACAUGAGGAUCACCCAUGUAUUACAUGGAGCUCAG |  |  | 1370 | 365 |
| CUUCUGUAAGGAUAUGUAUGCUCCUGGUAUGUCGCGAGGAGACAGAAGGUACAUGAGGAUCACCCAUGUGGGCG | 168 | 304 |  |  |
| AACUACCCGUCAGGAUAUCGCCGUAGGUCCUCGGGUCUCGCCGUCAUACAUGAGGAUCACCCAUGUGAGAAGGGACGGGUUUCA | 20.9 | 136 |  |  |
| GUCCUACAUGAGGAUCACCCAUGUGAGGAUAUGGAUUCGCUGGCCGUAGCCAGUGGAUCCAGAAGGCGCGUGAU | 63.1 | 64.8 |  |  |
| CUGAGGUCAGGAUAUGCAUGGCGGGACUUGCGUCGUGGCGUGCAGAAGGGACAUGAGGAUCACCCAUGUGGAGA | 88.5 | 203 |  |  |
| AGAACACAUGAGGAUCACCCAUGUGAGGAUAUCGAUGUCCCAGGGCGGGUGCGGGACUCGAGAAGGCACUUGGA | 41.9 | 88 |  |  |
| GCUAUGUCAGGAUAUUGAUCGUGAUCGGAAAUGAUCGUGAUCGAGAAGGGACAUGAGGAUCACCCAUGUGUAGU | 166 | 492 |  |  |
| AUGCCGUGCAGAGCGCGACGGCGUACAUGAGGAUCACCCAUGUAGGAUAUACUACACAAAGUGUAGUAGAAGGACAUGCGACUG | 62 | 145 |  |  |
